Test results reported in PMC7449315 (Journal for Immunotherapy of Cancer, 2020).

Legend:
[1] = M4112 levels in plasma, liver and tumor of mice bearing MC38 tumors; assay type: in vivo; conditions: MC38 tumor-bearing mice
Outline: (§1)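 Female adult C57BL/6 mice were inoculated subcutaneously with 0.5×10^6 IDO1-expressing MC38 colon carcinoma cells. At average tumor volumes of about 200–250 mm3 they received a single oral dose of the test compound (30, 75 or 200 mg/kg) or vehicle. Plasma, liver and tumor were sampled at 1, 2, 4, 8 and 24 h. Drug, kynurenine and tryptophan were measured by LC-MS/MS, and the kynurenine:tryptophan ratio was derived. Data are mean±SEM.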

tumor IDO1 = tumor IDO1 (Mus musculus, UniProt P28776); assay type: in vivo; conditions: MC38 tumor-bearing mice; 30, 75 or 200 mg/kg
tumor IDO1, sequence (P28776 whole entry): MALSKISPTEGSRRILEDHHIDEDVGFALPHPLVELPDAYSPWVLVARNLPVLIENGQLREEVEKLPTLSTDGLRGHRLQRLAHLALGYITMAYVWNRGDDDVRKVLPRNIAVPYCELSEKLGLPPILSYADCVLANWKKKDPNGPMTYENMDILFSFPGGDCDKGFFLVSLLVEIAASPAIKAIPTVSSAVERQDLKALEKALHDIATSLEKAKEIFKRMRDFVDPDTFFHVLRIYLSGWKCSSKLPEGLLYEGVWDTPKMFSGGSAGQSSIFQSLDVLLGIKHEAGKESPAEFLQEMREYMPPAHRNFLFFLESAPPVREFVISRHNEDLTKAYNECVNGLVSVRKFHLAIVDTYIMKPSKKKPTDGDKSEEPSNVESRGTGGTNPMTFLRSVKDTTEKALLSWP
Outline: as §1

IDO1 = IDO1 (Homo sapiens, UniProt P14902); assay: IDO1 activity in ex vivo LPS-stimulated whole blood from M4112-treated patients
IDO1, sequence (P14902 whole entry): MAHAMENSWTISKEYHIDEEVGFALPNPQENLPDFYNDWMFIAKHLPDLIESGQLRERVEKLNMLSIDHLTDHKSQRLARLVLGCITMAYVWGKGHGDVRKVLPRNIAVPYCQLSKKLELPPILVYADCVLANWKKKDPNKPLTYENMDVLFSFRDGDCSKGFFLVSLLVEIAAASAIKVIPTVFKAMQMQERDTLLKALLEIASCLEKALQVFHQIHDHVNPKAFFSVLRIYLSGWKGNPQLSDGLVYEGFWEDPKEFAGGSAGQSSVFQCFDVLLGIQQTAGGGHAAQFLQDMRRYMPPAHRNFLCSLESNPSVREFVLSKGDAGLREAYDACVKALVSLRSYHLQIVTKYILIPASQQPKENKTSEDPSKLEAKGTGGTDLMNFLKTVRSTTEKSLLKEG

advanced solid tumors = assay: phase I trial: preliminary antitumor activity; assay type: in vivo, human
Outline: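 Patients with advanced solid tumors received twice-daily oral doses in 28-day cycles. CT or MRI was done at baseline and within 7 days before day 1 of cycles 3, 5 and 7, then every three cycles. The investigator assessed objective response, best overall response, disease control and progression-free survival per RECIST 1.1. Binary endpoints used exact Clopper-Pearson 95% CI and PFS used Kaplan-Meier.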

NS(=O)(=O)[C@H]1CC[C@](F)(CC[C@H]2c3ccccc3-c3cncn32)CC1 [M4112]
exposure to M4112 in the liver compared with both the plasma and the tumor [1]: approximately 10 fold
concentration of M4112 in the tumor by 24 hours post-treatment ([1]; single oral dose): decreased to baseline levels
time at which the concentration of M4112 in the tumor peaked ([1]; single oral dose 30, 75 or 200 mg/kg, post-treatment): 1 to 2 h
kynurenine:tryptophan ratio in the liver and plasma (tumor IDO1): dose-dependent reduction
IDO1 activity inhibited (IDO1; 800 mg two times per day, throughout the dosing interval): Approximately 90%
IDO1 inhibition in ex vivo stimulated blood (IDO1; across all doses tested): rapid onset of IDO1 inhibition
time of maximum IDO1 inhibition (IDO1; post-M4112 administration): 1 to 4 h
dose dependence of IDO1 inhibition (IDO1; steady state): trend toward dose-dependent IDO1 inhibition
best overall response stable disease, patients (advanced solid tumors; 9 of 15 patients): 60.0%
median progression-free survival (advanced solid tumors; 15 patients): 3.7 months
objective responses (advanced solid tumors; 15 patients): no objective responses
